Format in all cases: functional, cell-based
A short description of assay [1]: TNF-alpha release is determined to know human (JN.24 cloned) V gamma-2 V delta-2 T cell stimulation. The procedure, abridged: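 JN.24 CD4+ clone, 1×10^5 cells/well, cultured in duplicate or triplicate with half-log antigen dilutions and 1×10^5 glutaraldehyde-fixed (0.05%) CP.EBV B cells as APC (1:1). Supernatants collected after 18 h; TNF-α quantified by sandwich ELISA against a TNF-α standard curve; EC50 from dose response.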

The nature of assay [2]: Proliferation of human (JN.24 cloned) V gamma-2 V delta-2 T cell. Summed up:
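JN.24 CD4+ clone, 1×10^5 cells/well, stimulated in duplicate or triplicate with half-log dilutions of antigen plus 1×10^5 CP.EBV B cells fixed with 0.05% glutaraldehyde (1:1). Supernatant removed at 18 h, then cultures pulsed with 1 µCi 3H-thymidine and harvested 16–18 h later; mean proliferation gives EC50.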

Assay [3] is described as follows: Proliferation of human (12g12 cloned) V gamma-2 V delta-2 T cell. The procedure, abridged: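 Clone 12G12 at 1×10^5 cells/well with 1×10^5 fixed Va2 fibrosarcoma cells as APC (1:1), exposed in duplicate or triplicate to half-log antigen dilutions. After 18 h supernatant removal, 1 µCi 3H-thymidine pulse; harvest 16–18 h later; EC50 from mean proliferation.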
Assay [4] can be described thus: TNF-alpha release is determined to know human (12g12 cloned) V gamma-2 V delta-2 T cell stimulation. Summed up:
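12G12 cells (1×10^5/well) cocultured 1:1 with glutaraldehyde-fixed Va2 transformed fibrosarcoma cells as APC and half-log antigen dilutions, in duplicate or triplicate. Supernatant taken at 18 h, TNF-α measured by sandwich ELISA against a standard curve; EC50 from dose response.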

Among the data in ChEMBL document CHEMBL1137030, “Synthesis of chiral phosphoantigens and their activity in gamma delta T cell stimulation” (Bioorg Med Chem Lett, 2004) are EC50 values, retold here.

Where “and” joins values, the source holds several entries; their conditions need not be identical. Identical values can stand only once.

Take `O=P(O)(O)OP(=O)(O)OCC[C@@H](O)CBr`: the concentration for a half-maximal effect (EC50) amounted to 500 nM in assay [1] (Homo sapiens, T-cell) and 1200 nM in assay [2] (Homo sapiens, T-cell).
For the molecule `O=P(O)(O)OP(=O)(O)OCC[C@H](O)CBr`, the EC50 in assay [1] (Homo sapiens, T-cell) was determined as 2000 nM; in assay [2] (Homo sapiens, T-cell) it was 4000 nM.
Consider `C[C@@](O)(CBr)CCOP(=O)(O)OP(=O)(O)O`, for which the 50% effective concentration (EC50) was found to be 0.9 nM in assay [3] (Homo sapiens, T-cell); 0.8 nM in assay [3] (t-cell); 9 nM in assay [4] (Homo sapiens, T-cell); 8 nM in assay [4] (t-cell).
Take `C[C@@]1(CCOP(=O)(O)OP(=O)(O)O)CO1`: the EC50 in assay [3] (Homo sapiens, T-cell) was 1 nM; in assay [3] (t-cell), 1 nM; in assay [2] (t-cell), 1.4 nM and 3.1 nM and 1.3 nM; in assay [4] (t-cell) it was 1.3 nM and 3.7 nM.
Consider `C[C@](O)(CBr)CCOP(=O)(O)OP(=O)(O)O`, for which the 50% effective concentration (EC50) is 1.4 nM and 0.5 nM in assay [3] (t-cell); 170 nM in assay [2] (Homo sapiens, T-cell); 120 nM and 110 nM and 85 nM in assay [2] (t-cell); 5 nM in assay [4] (Homo sapiens, T-cell); 4 nM in assay [4] (t-cell).
`O=P(O)(O)OP(=O)(O)OCC[C@@H]1CO1`: the EC50 was greater than 100000 nM in assay [1] (Homo sapiens, T-cell) and greater than 100000 nM in assay [2] (Homo sapiens, T-cell).
With `O=P(O)(O)OP(=O)(O)OCC[C@H]1CO1`, the EC50 in assay [1] (Homo sapiens, T-cell) is greater than 100000 nM; in assay [2] (Homo sapiens, T-cell) it was greater than 100000 nM.
Regarding `CC1(CCOP(=O)(O)OP(=O)(O)O)CO1` (single isomer, unassigned), the EC50 in assay [1] (t-cell) is 2900 nM and 350 nM and 1100 nM; in assay [3] (Homo sapiens, T-cell) it was 0.5 nM; in assay [3] (t-cell), 0.6 nM; in assay [4] (t-cell), 8 nM and 3 nM.

For orientation: EC50 means the concentration that produces a half-maximal response. A lower EC50 goes with higher potency in that assay.
